Screening results from PubChem.
Rows were chosen to be rich in hits. Some 12% of all compounds tested hit in one or more screens of this group.
Diaph act CS = activates diaphorase or chemically reduces, flagging diaphorase assay artifacts | Diaphorase/resazurin coupled assay, resorufin fluorescence, 16 min; hits give high values; 1 = vehicle wells, 0 = NADH-free wells | activation factor at 20 µM | hit rate 0.005% among 190,000;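 active = diaphorase activity raised at least twofold by the compound at 20 µM; inactive = activation factor below 2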
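Material: bacterial diaphorase enzyme (C. kluyveri); amount: enzyme 0.07 U/mL final; reagent: NADH substrate 0.114 mM plus resazurin dye 0.1 mM, final; doses: single compound dose of 20 µM, 1% DMSO final; timing: 16 min enzyme reaction, ambient temperature; measured by: fluorescence of resorufin, 544 nm excitation, 590 nm emission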
ROMK primary = modulators of human ROMK potassium channel. Tet-inducible ROMK, thallium flux fluorescence; actives lie on both sides. hit rate 2% among 130,000. P48048. B-score at 10 µM;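 active = signal ratio slope over the read window, or its plate-corrected B-score, at least 3 SD from the plate mean, either direction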;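 also: B-score of the F/F0 ratio slope over 7 to 12 s after thallium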
L major viab = inhibitors of Leishmania major promastigote growth | Leishmania major promastigotes, resazurin fluorescence viability | inhibition, % at 10 µM | hit rate 9% among 200,000; in the data active = inhibition above about 50%;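 also: promastigotes grown with compound for 44 hours at 28 °C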
KCC2 mod = modulates chloride dependent transport by human KCC2. Q9H2X9. KCC2 cells, thallium flux FluoZin-2 fluorescence. B-score of Tl+ flux slope (higher = more flux/activation; lower = inhibition) at 10 µM. hit rate 2.2% among 190,000. AID 1456;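 active = thallium flux slope and its plate-corrected score both differing from the plate sample mean at a set confidence after two filtering rounds, in either direction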;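 also: slope of fluorescence scaled to starting intensity during 10 to 20 s after thallium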
WT yeast gro inh = growth inhibition of WT yeast, mitochondrial fusion screen; mitochondrial fusion phenotypic screen, WT strain; inhibition, % at 10 µM; hit rate 2.1% among 190,000; in the data active = inhibition above about 58%; tested in S. cerevisiae
Diaphorase inh = inhibits diaphorase or chemically oxidizes, flagging diaphorase assay artifacts. AID 1217. inhibition, % at 20 µM. hit rate 0.69% among 190,000. diaphorase resazurin-to-resorufin fluorescence, NADH, 16 min; bacterial (C. kluyveri) enzyme, not human;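 active = primary screen inhibition at 20 µM above a set limit, cut at about 50% in these data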;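 also: plate controls were DMSO with full reaction for no effect and wells lacking NADH for full effect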
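System: Bacterial diaphorase enzyme (C. kluyveri) | Incubation: 16-min room-temperature incubation before reading | Benchmarks: No-NADH positive control and DMSO neutral control | Measured by: Resorufin fluorescence 544/590 nm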
An asterisk follows results filed as active; · = not tested or not shown.

SMILES	Diaph act CS	ROMK primary	L major viab	KCC2 mod	WT yeast gro inh	Diaphorase inh
Nc1cc(=O)[nH]c(=S)n1-c1ccccc1	1	-0.55	-6	0.59	59*	3
Cc1cc(NC(c2ccc(Cl)cc2)c2ccc3cccnc3c2O)no1 (stereo not given)	0.8	0.79	100*	·	-3	16
Cc1cc(C)c(C)c(OCCOCCNCc2ccccc2)c1	0.9	-0.71	77*	0.29	26	15
O=C1C2=C(NC(=S)NC2c2ccc(Cl)cc2)NC(c2ccc(Cl)cc2)N1c1ccc(Cl)cc1 (stereo not given)	0.9	·	100*	0.04	13	9
c1ccc2c(CNc3ccc(CNc4ncn[nH]4)cc3)cccc2c1	0.8	·	4	0.98	-3	17
O=C(NCC(c1ccco1)N1CCN(c2ccc(F)cc2)CC1)OCc1ccccc1 (stereo not given)	0.8	·	3	-1.1	38	18
COc1ccc(CNc2ccc3cn[nH]c3c2)c(OC)c1OC	0.4	0.24	1	·	-1	57*
Cc1ccc(S(=O)(=O)Oc2ccccc2/C=N/N=C(N)N)cc1	0.9	-2.1	74*	0.045	-18	6
Cc1c(C(=O)C(=O)N2c3ccccc3CC2C)c2ccccc2n1C (stereo not given)	0.8	-0.077	1	-2.8	14	15
O=C(CSc1ncnc2c1nnn2Cc1ccccc1)NC1CCCC1	0.9	-0.79	10	-0.78	-6	13
COc1cc(/C=C2\SC(=O)N(Cc3ccc(F)cc3)C2=O)cc([N+](=O)[O-])c1O	0.8	-1.6	-4	-2.4	62*	24
N#Cc1nc(Cc2cccc3ccccc23)oc1NCCCn1ccnc1	1.1	·	59*	-3.4*	54	-5
CNc1nc(OCC(F)(F)F)nc(N2CCN(C34CC5CC(CC(C5)C3)C4)CC2)n1	·	-0.045	-1	-0.18	·	·
CCOc1ccc(-c2nnn(CC(=O)NCc3ccccc3)n2)cc1	1.1	0.71	-4	0.31	4	-8
N#CC(Sc1ccccn1)c1ccc(Cl)cc1 (stereo not given)	0.9	-1.2	-3	-0.54	73*	11
COc1ccc(Cc2nnc(NC(=O)CSc3ccccc3)s2)cc1OC	0.9	-0.8	51*	-1.1	3	7
OC(COc1ccc2ccccc2c1Br)Cn1ccnc1 (stereo not given)	1	·	98*	-0.82	71*	1
O=S(=O)(NC1c2cccc3cccc(c23)C1N1CCN(CCO)CC1)c1ccccc1 (stereo not given)	0.8	-2.1	71*	2.3	·	24
Cn1c(C(=O)N2CCC(C(=O)N3CCN(Cc4ccc5c(c4)OCO5)CC3)CC2)cc2sccc21	0.8	·	8	-0.026	4	17
Cc1ccccc1NS(=O)(=O)c1cc(C(=O)N2CCc3ccccc3C2)ccc1C	0.7	-0.22	88*	·	81*	31
S=C(N/N=C/c1ccccc1)N1CCOCC1	0.8	·	17	16*	22	17
CC1=CC(C)(C)N2C(=O)C3(N=C(N)NC(Nc4ccccc4)=N3)c3cc(C)cc1c32 (stereo not given)	1	-2.3	96*	0.16	8	2
Cc1cc2cc3c(cc2nc1SCC(=O)O)OCCO3	0.9	·	-3	0.98	-1	14
COc1ccc(C=C(c2nc3ccccc3s2)c2nc3ccccc3s2)cc1O	0.8	-1.4	99*	-0.34	48	18
O=C(O)CCc1ccccc1OC(=O)c1ccccc1	·	-0.26	·	-0.28	·	·
CN=c1scc(-c2cccs2)n1/N=C/c1ccccc1O	0.8	·	86*	-1.6	62*	19
COc1cc(OC)cc(C(=O)N[C@H](C(=O)Nc2nc3c(s2)CCCC3)C(C)C)c1	0.7	-1.3	90*	-0.08	-2	30
Cc1nc(NC(=O)CSc2nnc(N)s2)c(Cl)cc1Cl	0.7	0.58	-3	0.32	-9	31
